Reference: ChEMBL document CHEMBL2401717, “Synthesis and bioactive evaluation of novel hybrids of metronidazole and berberine as new type of antimicrobial agents and their transportation behavior by human serum albumin” (Bioorg Med Chem, 2013)
Values after ≈ are worked out from the molar mass of the structure shown.

Tests used:
Pseudomonas aeruginosa = assay: Antibacterial activity against Pseudomonas aeruginosa after 24 hrs by twofold broth dilution method; format: functional
Summary of the method: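 Twofold broth dilution in 96-well microplates following NCCLS guidance; MIC read as the endpoint; tests run in triplicate.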

Shigella dysenteriae = assay: Antibacterial activity against Shigella dysenteriae after 24 hrs by twofold broth dilution method; format: functional
Summary of the method: (§1)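 MIC by NCCLS-recommended twofold broth microdilution, run in triplicate. Strains: B. subtilis ATCC6633, E. coli DH52, M. luteus ATCC4698, P. vulgaris ATCC6896, S. dysenteriae, S. aureus ATCC25923, MRSA N315, C. albicans ATCC76615, C. mycoderma. References were chloromycin, norfloxacin and berberine for bacteria, and fluconazole for fungi.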

Staphylococcus aureus [1] = assay: Antibacterial activity against Staphylococcus aureus ATCC 25923 after 24 hrs by twofold broth dilution method; format: functional; conditions: ATCC 25923, 24 h; summary of the method: as §1
Staphylococcus aureus [2] = assay: Antibacterial activity against methicillin-resistant Staphylococcus aureus N315 after 24 hrs by twofold broth dilution method; format: functional; conditions: N315, 24 h; summary of the method: as §1
Proteus vulgaris = assay: Antibacterial activity against Proteus vulgaris after 24 hrs by twofold broth dilution method; format: functional; summary of the method: as §1
Candida = assay: Antifungal activity against Candida mycoderma after 24 hrs by twofold broth dilution method; format: functional; summary of the method: as §1
Escherichia coli = assay: Antibacterial activity against Escherichia coli DH52 after 24 hrs by twofold broth dilution method; format: functional; conditions: DH52, 24 h; summary of the method: as §1
Candida albicans = assay: Antifungal activity against Candida albicans after 24 hrs by twofold broth dilution method; format: functional; summary of the method: as §1
Bacillus subtilis = assay: Antibacterial activity against Bacillus subtilis after 24 hrs by twofold broth dilution method; format: functional; summary of the method: as §1
Micrococcus luteus = assay: Antibacterial activity against Micrococcus luteus ATCC 4698 after 24 hrs by twofold broth dilution method; format: functional; conditions: ATCC 4698, 24 h; summary of the method: as §1
[3] = Stability of the compound at 30 to 80 degC after 30 mins by UV spectrophotometry; format: physicochemical; conditions: 0.5 h
Summary of the method: (§2)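 Stability followed by UV spectrometry across pH 6.5–8.5 and temperatures 30–80 °C.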

[4] = Stability of the compound at pH 6.5 to 8.5 after 30 mins by UV spectrophotometry; format: physicochemical; conditions: buffer, pH 6.5, 0.5 h; summary of the method: as §2
[5] = Solubility of the compound in phosphate buffer at pH 7.5 after 20 hrs by UV spectrophotometry; format: physicochemical
Summary of the method: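 Phosphate buffer pH 7.5 added to solid; suspension sonicated 10 min, then shaken at room temperature for 20 h and centrifuged. Supernatant concentration read by UV absorbance against a regression calibration curve (278 and 340 nm).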

[6] = Octanol-water partition coefficient, log P of the compound after 24 hrs by UV-Vis spectrophotometry; format: physicochemical

Structure (SMILES)	MIC (Pseudomonas aeruginosa)	MIC (Shigella dysenteriae)	MIC (Staphylococcus aureus [1])	MIC (Staphylococcus aureus [2])	MIC (Proteus vulgaris)	MIC (Candida)	MIC (Escherichia coli)	MIC (Candida albicans)	MIC (Bacillus subtilis)	MIC (Micrococcus luteus)	Stability [3]	Stability [4]	solubility at 20 h [5]	logP at 24 h [6]
COc1ccc2cc3[n+](cc2c1OC)CCc1cc2c(cc1-3)OCO2.[Cl-] [BERBERINE CHLORIDE]	256 µg/mL	256 µg/mL	512 µg/mL	128 µg/mL	128 µg/mL	128 µg/mL	> 512 µg/mL	> 512 µg/mL	> 512 µg/mL	> 512 µg/mL				
COc1ccc2cc3[n+](cc2c1OCCN(CCn1cnc([N+](=O)[O-])c1)Cc1ccc(Cl)c(Cl)c1)CCc1cc2c(cc1-3)OCO2.[Cl-]	16 µg/mL	4 µg/mL	16 µg/mL	64 µg/mL	16 µg/mL	64 µg/mL	16 µg/mL	16 µg/mL	32 µg/mL	16 µg/mL	Stable	Stable	88.5 µg/mL	0.53
O=[N+]([O-])c1cn(CCN(CCBr)Cc2ccc(Cl)cc2)cn1	256 µg/mL (≈ 660 µM)	128 µg/mL (≈ 330 µM)	64 µg/mL (≈ 165 µM)	128 µg/mL (≈ 330 µM)	128 µg/mL (≈ 330 µM)	128 µg/mL (≈ 330 µM)	128 µg/mL (≈ 330 µM)	64 µg/mL (≈ 165 µM)	64 µg/mL (≈ 165 µM)	128 µg/mL (≈ 330 µM)				
OC(Cn1cncn1)(Cn1cncn1)c1ccc(F)cc1F [FLUCONAZOLE]						4 µg/mL (≈ 13.1 µM)		1 µg/mL (≈ 3.27 µM)						
O=[N+]([O-])c1cncn1CCN(CCBr)Cc1cccc(Cl)c1	32 µg/mL (≈ 82.5 µM)	256 µg/mL (≈ 660 µM)	16 µg/mL (≈ 41.3 µM)	64 µg/mL (≈ 165 µM)	256 µg/mL (≈ 660 µM)	64 µg/mL (≈ 165 µM)	64 µg/mL (≈ 165 µM)	64 µg/mL (≈ 165 µM)	64 µg/mL (≈ 165 µM)	64 µg/mL (≈ 165 µM)				
COc1ccc2cc3[n+](cc2c1OCCN(CCn1cnc([N+](=O)[O-])c1)Cc1ccccc1Cl)CCc1cc2c(cc1-3)OCO2.[Cl-]	16 µg/mL	16 µg/mL	4 µg/mL	16 µg/mL	64 µg/mL	128 µg/mL	16 µg/mL	8 µg/mL	4 µg/mL	16 µg/mL	Stable	Stable	95.1 µg/mL	0.51
COc1ccc2cc3[n+](cc2c1OCCN(CCn1cncc1[N+](=O)[O-])Cc1cccc(Cl)c1)CCc1cc2c(cc1-3)OCO2.[Cl-]	16 µg/mL	256 µg/mL	4 µg/mL	16 µg/mL	64 µg/mL	32 µg/mL	32 µg/mL	32 µg/mL	32 µg/mL	32 µg/mL	Stable	Stable	71.3 µg/mL	0.54
NC1CCN(c2c(F)cc3c(=O)c(C(=O)O)cn(C4CC4)c3c2Cl)C1 (stereo not drawn) [CLINAFLOXACIN]	16 µg/mL (≈ 43.7 µM)													
COc1ccc2cc3[n+](cc2c1OCCN(CCn1c([N+](=O)[O-])cnc1C)Cc1ccc(F)cc1F)CCc1cc2c(cc1-3)OCO2.[Cl-]	128 µg/mL	256 µg/mL	16 µg/mL	16 µg/mL	64 µg/mL	128 µg/mL	128 µg/mL	64 µg/mL	64 µg/mL	128 µg/mL	Stable	Stable	60.6 µg/mL	-0.34
COc1ccc2cc3[n+](cc2c1OCCN(CCn1cncc1[N+](=O)[O-])Cc1ccc(Cl)cc1)CCc1cc2c(cc1-3)OCO2.[Cl-]	16 µg/mL	32 µg/mL	16 µg/mL	32 µg/mL	32 µg/mL	64 µg/mL	32 µg/mL	32 µg/mL	128 µg/mL	64 µg/mL	Stable	Stable	68.1 µg/mL	0.53
O=[N+]([O-])c1cn(CCN(CCBr)Cc2ccc(Cl)c(Cl)c2)cn1	32 µg/mL (≈ 75.8 µM)	16 µg/mL (≈ 37.9 µM)	32 µg/mL (≈ 75.8 µM)	64 µg/mL (≈ 152 µM)	64 µg/mL (≈ 152 µM)	64 µg/mL (≈ 152 µM)	32 µg/mL (≈ 75.8 µM)	32 µg/mL (≈ 75.8 µM)	32 µg/mL (≈ 75.8 µM)	64 µg/mL (≈ 152 µM)				
O=[N+]([O-])c1cncn1CCN(CCBr)Cc1ccc(Cl)cc1	64 µg/mL (≈ 165 µM)	256 µg/mL (≈ 660 µM)	64 µg/mL (≈ 165 µM)	128 µg/mL (≈ 330 µM)	256 µg/mL (≈ 660 µM)	128 µg/mL (≈ 330 µM)	128 µg/mL (≈ 330 µM)	64 µg/mL (≈ 165 µM)	64 µg/mL (≈ 165 µM)	128 µg/mL (≈ 330 µM)				
